# Shown are actives, neighbours in structure and some others; about 4.2% of the full set was active somewhere.
# CHOP inhibitor – inhibitors of CHOP promoter induction, primary screen, cell-based, unfolded protein response, luciferase reporter | CHO-K1 CHOP-promoter luciferase, tunicamycin-induced, 15-18 h | inhibition, % at 10 µM | 220,000 compounds, 3.8% hits | AID 2732, 2010;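 active = compounds that reduced the stress-induced luciferase reporter signal by more than about 70% of percent inhibition, limit read from the data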;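 note: 0% = tunicamycin plus vehicle and 100% = wells without tunicamycin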
# Lipid droplet – inhibitors of hepatocyte lipid droplet formation, primary screen, imaging, high-throughput imaging, BODIPY stain; AML12 mouse hepatocytes, oleate lipid droplets; inhibition, % at 6.5 µM; 240,000 compounds, 0.4% hits; AID 1656, 2009;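 active = lipid droplet intensity inhibited by at least 50%, with more than 500 cells counted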
#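 Test system: AML12 mouse liver cells; schedule: overnight exposure; technique: high-content imaging of BODIPY-stained droplets and DAPI nuclei; read-out: % inhibition of corrected integrated BODIPY droplet signal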
# ANO1 block – TMEM16A chloride channel inhibitors, primary screen, cell-based, HTS. Anoctamin-1 (Mus musculus), Q8BHY3. HEK293 TMEM16A/YFP iodide influx fluorescence, ionomycin. normalized B-score (activity score, 25-100; higher = stronger inhibition) at 10 µM. 310,000 compounds, 1.2% hits. AID 588511, 2011;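 active = ratio plate-corrected score three or more library SD toward inhibition, starting fluorescence score within five deviations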;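 note: score derived from kinetic fluorescence span divided by baseline fluorescence per well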
# Target sequence (Q8BHY3 whole entry, looked up): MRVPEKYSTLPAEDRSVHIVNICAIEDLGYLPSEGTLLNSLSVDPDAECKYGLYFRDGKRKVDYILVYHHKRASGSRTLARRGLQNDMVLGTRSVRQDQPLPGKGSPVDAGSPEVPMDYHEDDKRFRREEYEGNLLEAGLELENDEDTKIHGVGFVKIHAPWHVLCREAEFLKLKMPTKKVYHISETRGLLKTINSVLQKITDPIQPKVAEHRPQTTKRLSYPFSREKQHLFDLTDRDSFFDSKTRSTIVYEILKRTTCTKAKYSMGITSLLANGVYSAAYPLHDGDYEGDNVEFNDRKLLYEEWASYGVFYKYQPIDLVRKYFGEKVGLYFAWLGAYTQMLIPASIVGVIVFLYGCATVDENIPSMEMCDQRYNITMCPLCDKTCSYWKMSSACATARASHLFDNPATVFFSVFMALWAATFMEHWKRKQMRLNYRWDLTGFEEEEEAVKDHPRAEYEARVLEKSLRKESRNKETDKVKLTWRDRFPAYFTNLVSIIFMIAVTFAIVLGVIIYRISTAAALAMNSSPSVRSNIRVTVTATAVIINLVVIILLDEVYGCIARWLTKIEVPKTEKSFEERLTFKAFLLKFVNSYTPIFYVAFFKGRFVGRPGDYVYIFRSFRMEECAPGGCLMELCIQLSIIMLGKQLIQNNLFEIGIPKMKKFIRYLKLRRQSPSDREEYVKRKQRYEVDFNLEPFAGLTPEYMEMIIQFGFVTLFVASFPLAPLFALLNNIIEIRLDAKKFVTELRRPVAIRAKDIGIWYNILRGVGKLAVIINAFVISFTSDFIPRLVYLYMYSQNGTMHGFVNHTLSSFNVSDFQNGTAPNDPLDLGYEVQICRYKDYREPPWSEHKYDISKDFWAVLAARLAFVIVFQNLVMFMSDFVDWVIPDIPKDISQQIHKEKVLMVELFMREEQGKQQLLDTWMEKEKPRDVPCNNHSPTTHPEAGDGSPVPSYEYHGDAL
# ANO1 activ – TMEM16A chloride channel activators or potentiators, primary screen, cell-based, HTS; Anoctamin-1 (Mus musculus), Q8BHY3; HEK293 TMEM16A/YFP-H148Q/I152L, iodide quench fluorescence; hits give low values; B-score at 10 µM; 340,000 compounds, 0.3% hits; AID 623877, 2012;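 active = fluorescence-ratio B-score plate-corrected deviation score at least 3 library SD below zero, with starting fluorescence score within 5 deviations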;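 note: channel opened by trigger with iodide after compound preincubation; score built on the fluorescence ratio of max minus min over baseline; more negative score means more quench and so TMEM16A activation or potentiation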
# XBP1 UPR activ – activators of adaptive XBP1 UPR arm, primary screen, cell-based, CHO-XBP1 luciferase reporter, luminescence, uHTS | IRE1-XBP1 UPR activation; percent of tunicamycin response, DMSO as zero | activation, % at 20 µM | 330,000 compounds, 0.33% hits | AID 463104, 2010;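 active = versus positive control, 20 µM dose yields 30% or more activation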;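 note: 100% = tunicamycin at 10 µg/mL and 0% = DMSO only wells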
#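 Material – CHO cell line with stable XBP1 luciferase reporter · Buffer or medium – F12 plus 10% FBS · Compound – single point, 20 µM final compound, 1% DMSO · Schedule – 16-18 h cell attachment at 37 °C, then 6 h compound exposure · Signal – Steady-Glo luminescence read · Benchmarks – high control tunicamycin 10 µg/mL final, low control DMSO vehicle only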
# UPR CHOP act – activators of apoptotic CHOP UPR arm, primary screen, cell-based, CHO-CHOP luciferase reporter, luminescence, uHTS | UPR activation; percent of tunicamycin response over DMSO baseline | activation, % at 10 µM | 330,000 compounds, 0.34% hits | AID 449763, 2010;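 active = at 10 µM dose, activation of 40% or more, normalized to positive control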;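 note: 100% = tunicamycin at 10 µg/mL and 0% = DMSO alone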
#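 System: CHO-CHOP luciferase reporter cell line | Buffer or medium: F12 medium containing 10% fetal bovine serum | Doses: One dose, 10 µM in 0.5% DMSO | Times: 6 h compound exposure at 37 °C after overnight seeding | Signal: Luciferase luminescence | Read-out: % activation vs tunicamycin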
# Hep lipid conf – hepatocyte lipid droplet accumulation inhibitors, confirmation, imaging, AML12 mouse hepatocytes, single concentration, high-content | shares compounds with Lipid droplet | 870 compounds, 65% hits | BODIPY lipid droplet imaging; droplets induced with 100 µM oleic acid | inhibition, % at 5.2 µM;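 active = inhibition of lipid droplet metric at least 50%, with more than 300 cells in each of four replicates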;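 note: plate controls were DMSO with oleic acid for no effect and 5 µM Triacsin-C for full effect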
# AML12 tox img – AML12 hepatocyte cytotoxicity, counter-screen for hepatic lipid droplet formation project, imaging, DAPI nuclear morphology imaging | shares compounds with Lipid droplet | AML12 mouse hepatocytes; hits give high values; cells fed 100 µM oleate overnight | z-score at 5 µM | 870 compounds, 3% hits | AID 463200, 2010; in the data active = z-score above about 6.3;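 note: compound exposure lasted overnight at 37 °C before fixation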
# AML12 tox conf – AML12 hepatocyte cytotoxicity, confirmation, cytotoxicity control for hepatic lipid droplet formation project, cell-based, single concentration; shares compounds with Lipid droplet; AML12 mouse hepatocyte viability, ATP luminescence; cells loaded with 100 µM oleic acid; cytotoxicity, % at 50 µM; 530 tested, under 10 active; AID 463219, 2010;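 active = cytotoxicity above 50% in each of four replicates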;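 note: compound exposure lasted overnight at 37 °C before the ATP read; 0% = DMSO-treated cells and 100% = wells with no cells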
# * marks the source's active call; other numbers are inactive results; i = inactive; nt = no result shown.
SMILES,CHOP inhibitor,Lipid droplet,ANO1 block,ANO1 activ,XBP1 UPR activ,UPR CHOP act,Hep lipid conf,AML12 tox img,AML12 tox conf
CCCCCCc1cc2cc(C(=O)NCc3ccccc3)c(=N)oc2cc1O,4,6,i,i,11,9,nt,nt,nt
COC(=O)c1cc(S(=O)(=O)Nc2ccc(C)cn2)c[nH]1,nt,-2,i,i,-4,2,nt,nt,nt
CCc1ccc(OCc2ccc(C(=O)O)o2)cc1,nt,59*,i,i,-7,-6,16,-0.027,nt
COc1ccc2c3n(nc2c1)CCN=C3c1ccc(Cl)cc1,nt,nt,i,i,-1,2,nt,nt,nt
O=C1NC(=O)/C(=C/c2cccc3ccccc23)S1,nt,0,i,i,2,2,nt,nt,nt
CS(=O)(=O)N(Cc1ccc(Cl)cc1)c1ccc(C(=O)N/N=C/c2cc3ccccc3nc2Cl)cc1,13,64*,i,i,2,5,106*,-0.46,1
COc1ccc(C2(c3ccc(OC)cc3)NC(=O)N(CC(=O)Nc3ccccc3C)C2=O)cc1,nt,60*,i,i,-4,-1,104*,-0.77,11
Cc1ccc(S(=O)(=O)N2CCOCC2)cc1NC(=O)Cn1nc(C)c([N+](=O)[O-])c1C,nt,nt,i,i,-1,0,nt,nt,nt
COc1ccc(C)cc1NC(=O)/C=C/c1ccc(OC)c(S(=O)(=O)N2CCOCC2)c1,nt,nt,nt,i,-2,5,nt,nt,nt
CCOC(=O)c1ccc(S(=O)(=O)NCC(c2ccc(N(C)C)cc2)c2c[nH]c3ccccc23)cc1 (stereo not given),67,96*,i,i,-3,1,108*,0.39,14
C=CCNC(=S)Nc1cc(S(=O)(=O)N2CCOCC2)ccc1-n1cncn1,7,119*,i,i,-1,1,-7,-0.26,nt
O=C(Nc1ccc(-c2csc(Nc3ccc(Cl)cc3)n2)cc1)c1cccc(C(F)(F)F)c1,49,72*,i,nt,5,3,100*,3.3,10
Cc1ccc(C(=O)c2oc3ccccc3c2NC(=O)c2cc(-c3ccccc3O)n[nH]2)cc1,61,-4,i,i,19,3,nt,nt,nt
CCOc1ccccc1-c1cc(C(=O)N/N=C/c2ccc(O)c(OC)c2)c2ccccc2n1,15,50*,i,i,3,-1,72*,0.3,30
CCCCOc1ccc(NC(=O)Cn2c(=O)ccc3c(C)cc(C)nc32)cc1,23,66*,i,i,-1,1,91*,-0.13,10
COc1cc(/C=C\C(=O)OCn2nnc3ccccc3c2=O)cc(OC)c1OC,2,57*,i,i,3,-1,25,-0.6,nt
O=C(O)c1cccc(N=C2NC(=O)C(CO)(CO)S2)c1,nt,0,i,i,-2,2,nt,nt,nt
CN(C1=C(N2CCCCC2)C(=O)c2ccccc2C1=O)c1ccccc1,71*,79*,i,i,-2,-1,114*,0.76,11
O=C(CCCCC(=O)OCC1CCCO1)OCC1CCCO1 (stereo not given),nt,nt,nt,i,nt,nt,nt,nt,nt
CC(C)NC(=O)c1onc(CSc2ccc(F)cc2)c1C(=O)NC(C)C,nt,nt,i,i,0,0,nt,nt,nt
O=C(Cc1cccc2ccccc12)Nc1ccc(-c2cc3ccccc3oc2=O)cc1,81*,72*,i,i,-10,-6,100*,0.57,13
O=[N+]([O-])c1ccc(N2CCSCC2)cc1,-6,-76,i,i,3,1,nt,nt,nt
COc1cc(C(C(=O)NCc2ccccc2)N(C(=O)c2snc(C(N)=O)c2N)C2CCCC2)cc(OC)c1OC (stereo not given),nt,-3,i,i,-2,-1,nt,nt,nt
CCOc1ccc2c(c1)-c1c(ssc1=S)C(C)(C)N2C,37,57*,i,i,1,2,102*,0.044,13
O=C(CN(CC1CCCO1)S(=O)(=O)c1ccc(S(=O)(=O)NC2CC2)cc1)Nc1ccccc1 (stereo not given),-2,95*,i,i,-4,-1,107*,-0.073,18
SMILES,CHOP inhibitor,Lipid droplet,ANO1 block,ANO1 activ,XBP1 UPR activ,UPR CHOP act,Hep lipid conf,AML12 tox img,AML12 tox conf
CCOC(=O)c1ccc(NC(=O)CCOc2ccc(C)cc2)cc1,34,66*,i,i,0,0,90*,-0.81,6
NC1(C(=O)O)CSSC1,nt,nt,nt,i,nt,nt,nt,nt,nt
O=C(NCCc1cccnc1)c1cc(COc2ccc(F)cc2F)on1,nt,95*,i,i,0,3,35,-0.62,nt
Cn1c(=O)c(C(=O)COC(=O)c2cc(C3CC3)nc3ccccc23)c(N)n(Cc2ccccc2)c1=O,10,55*,i,nt,-2,3,82*,-0.96,nt
N#C/C(=C\c1ccc(-c2ccccc2[N+](=O)[O-])o1)C(=O)Nc1nc(-c2cccs2)cs1,17,72*,i,i,0,2,101*,-0.47,1
N#C/C(=C\c1ccc(N2CCOCC2)c([N+](=O)[O-])c1)c1nc2ccccc2[nH]1,53,7,i,i,6,2,nt,nt,nt
Cc1ccc(-c2cc(C(=O)NC3=NCCS3)c3cc(Br)ccc3n2)o1,30,107*,i,nt,-6,-1,4,-0.45,nt
CCOc1ccccc1N1CCN(C(=O)NCc2ccc(C)cc2)CC1,nt,65*,i,i,2,0,41,0.48,7
COc1ccc(C(=O)Nc2ccc(-c3nnn(CC(=O)NCc4ccco4)n3)cc2)cc1,-41,-3,i,i,-2,-1,nt,nt,nt
COc1ccc2c(c1)/C(=C\c1cccc(/C=C3/C(=O)Nc4ccc(OC)cc43)n1)C(=O)N2,nt,nt,nt,i,nt,nt,nt,nt,nt

# Assay outcomes: PubChem BioAssay, several laboratories
